From article PMC4058332 (ChemMedChem, 2013)
“Also recorded” adds a separate entry of the source.

What was measured:
MDA-MB-231 cells [1] = assay: Apoptosis assay, flow cytometry with Annexin V-FITC and PI staining; type: cell-based; conditions: 24 h; for Percentage apoptosis: Annexin V-positive/PI-negative cells; for Percentage necrosis: Annexin V-positive/PI-positive cells
In short: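 MDA-MB-231 cells exposed 24 h to test compound at increasing concentrations or 1% DMSO, stained with Annexin V-FITC and PI, and analysed by flow cytometry. Apoptotic = Annexin V-positive/PI-negative; necrotic = Annexin V-positive/PI-positive, each as % of cells.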

[2] = test system: phospho-p44/42 MAPK in MDA-MB-231 cells; assay: Western blot analysis of p44/42 MAPK phosphorylation; type: cell-based; conditions: 50 μM, 30 min, serum starved cells on fibronectin
In short: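 Serum-starved MDA-MB-231 cells (1.5 × 10^6/well) plated on wells coated with 30 ng μl-1 fibronectin, with 50 μM test compound or DMSO, for 30 min. Lysed in RIPA with protease/phosphatase inhibitors. 30 μg protein run on 10% SDS-PAGE and blotted. Probed overnight at 4°C with phospho-p44/42 (Thr202/Tyr204) or total p44/42 antibodies (1:2000), then fluorescent secondaries; actin loading control.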

MDA-MB-231 invasion = assay: Matrigel Boyden chamber invasion assay; type: cell-based
In short: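 Matrigel invasion chambers; insert underside coated with 30 ng μl-1 fibronectin overnight at 4 °C; inserts equilibrated 2 h in serum-free medium. After 4 h starvation, 5 × 10^4 MDA-MB-231 cells in 0.1% FBS medium with test compound or 1% DMSO placed upper; 10% FBS medium with same compound lower. After 16 h at 37°C, invaded cells methanol-fixed, hematoxylin-stained, counted in ten 200× fields.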

MDA-MB-231 migration = assay: Wound healing migration assay; type: cell-based
In short: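 Confluent MDA-MB-231 monolayers scratched with a pipette tip, washed, and cultured in complete medium with test compound. Wound closure measured as distance between wound edges in three random regions immediately after wounding and at 16 h and 40 h, by microscopy.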

MDA-MB-231 cells [3] = assay: Cell viability by MTT at 16 h, time frame of invasion and migration studies; type: cell-based
In short: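 MDA-MB-231 viability read by MTT after 16 h exposure to test compound, matching the time frame of the invasion and migration assays.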

uPAR = uPAR (Homo sapiens, UniProt Q03405); assay: Fluorescence polarization competition assay, displacement of AE147-FAM peptide; type: binding; conditions: uPAR 320 nM, AE147-FAM 100 nM
Sequence of uPAR (Q03405 23-335): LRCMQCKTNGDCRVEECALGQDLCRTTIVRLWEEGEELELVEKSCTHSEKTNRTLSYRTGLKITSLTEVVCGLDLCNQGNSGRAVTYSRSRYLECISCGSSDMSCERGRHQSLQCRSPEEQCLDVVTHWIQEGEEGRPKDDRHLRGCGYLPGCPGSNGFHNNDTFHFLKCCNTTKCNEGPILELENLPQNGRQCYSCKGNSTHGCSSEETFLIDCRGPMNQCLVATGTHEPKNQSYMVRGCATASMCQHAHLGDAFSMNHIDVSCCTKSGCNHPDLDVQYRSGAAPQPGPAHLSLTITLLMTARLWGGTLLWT
In short: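 Competition binding: test compound diluted in DMSO, then in PBS with 0.01% Triton X-100 (final 100 μM to 0.046 μM). uPAR preincubated with compound ≥15 min, then fluorescein-labelled AE147 peptide added (final uPAR 320 nM, peptide 100 nM, DMSO 2%). Duplicate wells; polarization read at ex 485/em 530 nm. mP values converted to % inhibition; Ki from an online Ki calculator.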

MDA-MB-231 cells [4] = assay: Cell viability by MTT assay, 3 days; type: cell-based; conditions: Homo sapiens, MDA-MB-231, read-out: IC50, MTT
In short: (§1)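 Cells (10^4/well) plated overnight, then exposed to test compound or DMSO control for 3 days. Viability by MTT, absorbance 570 nm with 630 nm reference. Culture: MDA-MB-231 and PANC-1 in DMEM, AsPC-1 in RPMI medium, each with 10% FBS and 1% penicillin/streptomycin, 37°C, 5% CO2.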

AsPC-1 cells = assay: Cell viability by MTT assay, 3 days; type: cell-based; conditions: Homo sapiens, ASPC1, read-out: IC50, MTT
In short: as §1

PANC-1 cells = assay: Cell viability by MTT assay, 3 days; type: cell-based; conditions: Homo sapiens, PANC-1, read-out: IC50, MTT
In short: as §1

[5] = test system: NF-κB, HIF1α and ERK in MDA-MB-231 cells; assay: Luciferase reporter assay; type: cell-based; conditions: 25 μM
In short: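 MDA-MB-231 cells transfected with pathway-focused reporters (NF-κB, hypoxia, MAPK/ERK); medium switched to complete DMEM (10% FBS) 16 h after transfection. Test compound (25 μM) added at 46 h; dual-luciferase readout (firefly/Renilla) at 48 h. Fold change = normalized ratio of treated reporter divided by that of untreated reporter; triplicate.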

[6] = test system: MDA-MB-231 matrix metalloproteinase (MMP-9) activity; assay: Gelatin zymography; type: cell-based; conditions: read-out: IC50, MMP-9 activity, 24 h treatment
In short: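 MDA-MB-231 cells treated with test compound 24 h in serum-free medium. Conditioned medium concentrated and run on 7.5% SDS gels with 1 mg/mL gelatin. Gels washed twice in 2.5% Triton X-100 (30 min, room temperature), incubated 36 h at 37 °C in 50 mM Tris-HCl pH 7.6, 200 mM NaCl, 10 mM CaCl2, 0.02% Brij 35. Coomassie-stained; clear MMP-9 bands quantified by imaging.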

MDA-MB-231 cell adhesion = assay: Cell adhesion to fibronectin; type: cell-based; conditions: Homo sapiens, MDA-MB-231, read-out: IC50, cell adhesion
In short: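 Wells coated with 15 ng μl-1 fibronectin overnight at 4 °C, blocked 1 h with 2% BSA/PBS. MDA-MB-231 cells serum-starved 4 h, suspended at 2.5 × 10^4 cells ml-1 in 0.1% FBS DMEM with test compound at various concentrations or DMSO, and held 90 min at 37 °C. Washed three times with PBS; adherent cells by MTT (570/630 nm).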

[7] = biological target: urokinase receptor (uPAR) (UniProt Q03405); assay: fluorescence polarisation
Sequence of urokinase receptor (uPAR) (Q03405 23-305): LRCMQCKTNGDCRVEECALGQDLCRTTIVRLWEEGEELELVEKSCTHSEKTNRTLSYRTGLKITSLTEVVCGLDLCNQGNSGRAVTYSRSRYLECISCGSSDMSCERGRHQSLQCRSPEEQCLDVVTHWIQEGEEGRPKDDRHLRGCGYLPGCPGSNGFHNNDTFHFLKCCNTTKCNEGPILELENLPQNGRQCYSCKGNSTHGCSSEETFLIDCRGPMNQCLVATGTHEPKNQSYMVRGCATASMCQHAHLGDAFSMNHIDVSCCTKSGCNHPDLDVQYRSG

CCOc1ccccc1NC(=O)C1CC(=O)N(c2ccc(OC)cc2)C1c1ccc(OC)cc1 (stereo not shown) [compound 3, N-(2-ethoxyphenyl)-1,2-bis(4-methoxyphenyl)-5-oxopyrrolidine-3-carboxamide]
Percentage apoptosis (MDA-MB-231 cells [1]; 1 μM): 2%
Percentage necrosis (MDA-MB-231 cells [1]; 1 μM): 6%
Percentage apoptosis (MDA-MB-231 cells [1]; 10 μM): 1%
Percentage necrosis (MDA-MB-231 cells [1]; 10 μM): 3%
Percentage apoptosis (MDA-MB-231 cells [1]; 25 μM): 2%
Percentage necrosis (MDA-MB-231 cells [1]; 25 μM): 8%
Percentage apoptosis (MDA-MB-231 cells [1]; 50 μM): 4%
Percentage necrosis (MDA-MB-231 cells [1]; 50 μM): 7%
effect on p44/42 MAPK phosphorylation [2]: no inhibition
effect on invasion (MDA-MB-231 invasion; 25 μM): moderate inhibition of invasion
inhibition at 25 µM (MDA-MB-231 invasion; Homo sapiens, MDA-MB-231, read-out: inhibition of cell invasion): 50%
effect on migration (MDA-MB-231 migration; 25 μM, wound healing): no effect on migration
cytotoxicity (MDA-MB-231 cells [3]; 25 μM, MTT at 16 h): not cytotoxic

COc1ccc(N2C(=O)CCC(C(=O)Nc3ccc(OC)cc3OC)C2c2ccc(F)cc2)cc1 (stereo not drawn) [compound 4, anti-N-(2,4-dimethoxyphenyl)-2-(4-fluorophenyl)-1-(4-methoxyphenyl)-6-oxopiperidine-3-carboxamide]
Ki (uPAR): 18.9 µM
Percentage apoptosis (MDA-MB-231 cells [1]; 1 μM): 4%
Percentage necrosis (MDA-MB-231 cells [1]; 1 μM): 3%
Percentage apoptosis (MDA-MB-231 cells [1]; 10 μM): 2%
Percentage necrosis (MDA-MB-231 cells [1]; 10 μM): 14%
Percentage apoptosis (MDA-MB-231 cells [1]; 25 μM): 3%
Percentage necrosis (MDA-MB-231 cells [1]; 25 μM): 6%
Percentage apoptosis (MDA-MB-231 cells [1]; 50 μM): 3%
Percentage necrosis (MDA-MB-231 cells [1]; 50 μM): 5%
effect on p44/42 MAPK phosphorylation [2]: no inhibition

Cc1ccc(-n2ncc(C(=O)Nc3ccccc3OCc3ccccc3)c2C2CCNCC2)cc1C [1f, N-(2-(benzyloxy)phenyl)-1-(3,4-dimethylphenyl)-5-(piperidin-4-yl)-1H-pyrazole-4-carboxamide]
Ki (uPAR; Ki): 17.2 µM
IC50 (MDA-MB-231 cells [4]): 25 µM
IC50 (AsPC-1 cells): 14 µM
IC50 (PANC-1 cells): 22 µM
Percentage apoptosis (MDA-MB-231 cells [1]; 1 μM): 3%
Percentage necrosis (MDA-MB-231 cells [1]; 1 μM): 7%
Percentage apoptosis (MDA-MB-231 cells [1]; 10 μM): 45%
Percentage necrosis (MDA-MB-231 cells [1]; 10 μM): 15%
Percentage apoptosis (MDA-MB-231 cells [1]; 25 μM): 76%
Percentage necrosis (MDA-MB-231 cells [1]; 25 μM): 8%
Percentage apoptosis (MDA-MB-231 cells [1]; 50 μM): 61%
Percentage necrosis (MDA-MB-231 cells [1]; 50 μM): 21%
effect on p44/42 MAPK phosphorylation [2]: significantly impaired
effect on NF-κB, HIF1α and ERK reporter pathways [5]: impaired all three pathways
effect on invasion (MDA-MB-231 invasion; 10 μM): inhibited invasion
effect on invasion (MDA-MB-231 invasion; 25 μM): completely inhibited invasion; also recorded: complete inhibition of invasion
IC50 (MDA-MB-231 invasion; Homo sapiens, MDA-MB-231, read-out: IC50, invasion): < 10 µM
inhibition at 25 µM (MDA-MB-231 migration; Homo sapiens, MDA-MB-231, read-out: inhibition of cell migration): 70%
inhibition at 10 µM (MDA-MB-231 cells [3]; Homo sapiens, MDA-MB-231, 16 h, read-out: inhibition of cell growth): 20%
IC50 [6]: 28 µM
IC50 (MDA-MB-231 cell adhesion): ~25 µM

Cc1ccc(-n2ncc(C(=O)NCCc3ccc(F)cc3)c2C2CCNCC2)cc1C [1g, 1-(3,4-dimethylphenyl)-N-(4-fluorophenethyl)-5-(piperidin-4-yl)-1H-pyrazole-4-carboxamide]
Ki (uPAR; Ki): 28.3 µM

CCCc1ccc(NC(=O)c2cnn(-c3ccc(C)c(C)c3)c2C2CCNCC2)cc1 [1i, 1-(3,4-dimethylphenyl)-5-(piperidin-4-yl)-N-(4-propylphenyl)-1H-pyrazole-4-carboxamide]
Ki (uPAR; Ki): 31.9 µM
Percentage apoptosis (MDA-MB-231 cells [1]; 1 μM): 11%
Percentage necrosis (MDA-MB-231 cells [1]; 1 μM): 7%
Percentage apoptosis (MDA-MB-231 cells [1]; 10 μM): 6%
Percentage necrosis (MDA-MB-231 cells [1]; 10 μM): 9%
Percentage apoptosis (MDA-MB-231 cells [1]; 25 μM): 46%
Percentage necrosis (MDA-MB-231 cells [1]; 25 μM): 10%
Percentage apoptosis (MDA-MB-231 cells [1]; 50 μM): 86%
Percentage necrosis (MDA-MB-231 cells [1]; 50 μM): 12%
effect on p44/42 MAPK phosphorylation [2]: significantly impaired

fluorescently-labeled AE147 peptide AE147-FAM
Kd [7]: 0.499 µM

Cc1ccc(-n2ncc(C(=O)Nc3ccc(C(C)C)cc3)c2C2CCNCC2)cc1C [1h, 1-(3,4-dimethylphenyl)-N-(4-isopropylphenyl)-5-(piperidin-4-yl)-1H-pyrazole-4-carboxamide]
Ki (uPAR; Ki): 63.3 µM

COc1cc(NC(=O)c2cnn(-c3ccc(C)c(C)c3)c2C2CCNCC2)cc(C(F)(F)F)c1 [1e, 1-(3,4-dimethylphenyl)-N-(3-methoxy-5-(trifluoromethyl)phenyl)-5-(piperidin-4-yl)-1H-pyrazole-4-carboxamide]
Ki (uPAR; Ki): 51.2 µM
